Results published in ChEMBL document CHEMBL3774328, “Optimization by Molecular Fine Tuning of Dihydro-β-agarofuran Sesquiterpenoids as Reversers of P-Glycoprotein-Mediated Multidrug Resistance” (J Med Chem, 2016).

Columns and labels:
[1] = target: T1, ATP-dependent translocase ABCB1 (Homo sapiens, UniProt P08183); assay: Inhibition of human MDR1 expressed in mouse NIH/3T3 cells assessed as daunomycin retention at 10 uM incubated for 30 mins by flow cytometry; type: cell-based; design: scale not given: the % may be the effect or the level left; details: nih3t3, 0.5 h
Summary of the method: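 DNM retention by flow cytometry. MDR1-G185 NIH-3T3 cells in log phase were seeded 24 h before at 10^5 cells/well. They were incubated 30 min at 37 °C in DMEM + 10% iFBS with DNM (2 μM), with or without compound (10 μM). Cells were then washed twice in ice-cold PBS, trypsinized and read immediately for single-cell fluorescence.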

[2] = target: T1, ATP-dependent translocase ABCB1; assay: Inhibition of human MDR1 expressed in mouse NIH/3T3 cells assessed as reduction in daunomycin IC50 at 1 uM by MTT assay; type: cell-based; details: nih3t3, 1 µM
Summary of the method: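 Parental NIH-3T3 and MDR1-G185 cells were grown in DMEM with 10% iFBS. They were exposed to increasing DNM or VLB (up to 500 ng/mL) with or without compound at fixed 1, 3 or 10 μM. Growth was read by MTT, and IC50 came from a four-parameter logistic fit. Mean ± SD of two independent experiments in triplicate.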

[3] = Intrinsic cytotoxicity against mouse NIH/3T3 cells transfected with human MDR1 by MTT assay; type: ADME, cell-based, NIH3T3
Summary of the method: (§1)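 Intrinsic cytotoxicity was measured by MTT in parental NIH-3T3 and MDR1-G185 cells. CC50 came from a four-parameter logistic fit. The top tested concentration was 60 μM, limited by DMSO toxicity, and growth at 60 μM is given as % of untreated control. Mean ± SD of three independent experiments in duplicate.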

[4] = target: T1, ATP-dependent translocase ABCB1; assay: Inhibition of human MDR1 expressed in mouse NIH/3T3 cells assessed as reduction in vinblastine IC50 at 10 uM by MTT assay; type: cell-based; details: nih3t3, 10 µM
Summary of the method: (§2)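 Parental NIH-3T3 and MDR1-G185 cells were grown in DMEM with 10% iFBS. They were exposed to increasing DNM or VLB (up to 500 ng/mL) with or without compound at fixed 1, 3 or 10 μM. Growth was read by MTT, and IC50 came from a four-parameter logistic fit. Reversal index = IC50 without compound / IC50 with compound in MDR1 cells. Mean ± SD of two independent experiments in triplicate.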

[5] = target: T1, ATP-dependent translocase ABCB1; assay: Inhibition of human MDR1 expressed in mouse NIH/3T3 cells assessed as reduction in vinblastine IC50 at 3 uM by MTT assay; type: cell-based; details: nih3t3, 3 µM; summary of the method: as §2
[6] = target: T1, ATP-dependent translocase ABCB1; assay: Inhibition of human MDR1 expressed in mouse NIH/3T3 cells assessed as reduction in vinblastine IC50 at 1 uM by MTT assay; type: cell-based; details: nih3t3, 1 µM; summary of the method: as §2
[7] = target: T1, ATP-dependent translocase ABCB1; assay: Inhibition of human MDR1 expressed in mouse NIH/3T3 cells assessed as reduction in daunomycin IC50 at 10 uM by MTT assay; type: cell-based; details: nih3t3, 10 µM; summary of the method: as §2
[8] = target: T1, ATP-dependent translocase ABCB1; assay: Potency index, ratio of daunomycin reversal index to compound reversal index for human MDR1 expressed in mouse NIH/3T3 cells at 1 uM; type: cell-based; details: nih/3t3, 1 µM
Summary of the method: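 Each RI comes from the MTT dose-response of DNM or VLB (up to 500 ng/mL), with or without modulator.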

[9] = target: T1, ATP-dependent translocase ABCB1; assay: Inhibition of human MDR1 expressed in mouse NIH/3T3 cells assessed as inhibition of daunomycin efflux incubated for 30 mins by flow cytometry; type: cell-based, NIH3T3
Summary of the method: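 Ki for DNM efflux. MDR1-G185 NIH-3T3 cells were incubated 30 min at 37 °C with DNM (2 μM) and varying compound concentrations, then read by flow cytometry. Fluorescence was converted to % P-gp inhibition, normalized to cells treated with 5 mM sodium orthovanadate (100%). Ki was fitted from I = (Imax × S)/(Ki + S). Mean ± SD of three independent experiments in triplicate.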

[10] = target: T1, ATP-dependent translocase ABCB1; assay: Inhibition of human MDR1 expressed in mouse NIH/3T3 cells assessed as reduction in daunomycin IC50 at 3 uM by MTT assay; type: cell-based; details: nih3t3, 3 µM; summary of the method: as §2
[11] = Intrinsic cytotoxicity against mouse NIH/3T3 cells by MTT assay; type: cell-based, NIH3T3; summary of the method: as §1
[12] = Intrinsic cytotoxicity against mouse NIH/3T3 cells assessed as cell growth at 60 uM by MTT assay; type: cell-based, NIH3T3; details: read-out: Activity; summary of the method: as §1
[13] = target: T1, ATP-dependent translocase ABCB1; assay: Potency index, ratio of vinblastine reversal index to compound reversal index for human MDR1 expressed in mouse NIH/3T3 cells at 3 uM; type: cell-based; details: nih/3t3, 3 µM
[14] = Intrinsic cytotoxicity against mouse NIH/3T3 cells transfected with human MDR1 assessed as cell growth at 60 uM by MTT assay; type: ADME, cell-based, NIH3T3; details: read-out: Activity; summary of the method: as §1

T1 sequence (P08183 whole entry): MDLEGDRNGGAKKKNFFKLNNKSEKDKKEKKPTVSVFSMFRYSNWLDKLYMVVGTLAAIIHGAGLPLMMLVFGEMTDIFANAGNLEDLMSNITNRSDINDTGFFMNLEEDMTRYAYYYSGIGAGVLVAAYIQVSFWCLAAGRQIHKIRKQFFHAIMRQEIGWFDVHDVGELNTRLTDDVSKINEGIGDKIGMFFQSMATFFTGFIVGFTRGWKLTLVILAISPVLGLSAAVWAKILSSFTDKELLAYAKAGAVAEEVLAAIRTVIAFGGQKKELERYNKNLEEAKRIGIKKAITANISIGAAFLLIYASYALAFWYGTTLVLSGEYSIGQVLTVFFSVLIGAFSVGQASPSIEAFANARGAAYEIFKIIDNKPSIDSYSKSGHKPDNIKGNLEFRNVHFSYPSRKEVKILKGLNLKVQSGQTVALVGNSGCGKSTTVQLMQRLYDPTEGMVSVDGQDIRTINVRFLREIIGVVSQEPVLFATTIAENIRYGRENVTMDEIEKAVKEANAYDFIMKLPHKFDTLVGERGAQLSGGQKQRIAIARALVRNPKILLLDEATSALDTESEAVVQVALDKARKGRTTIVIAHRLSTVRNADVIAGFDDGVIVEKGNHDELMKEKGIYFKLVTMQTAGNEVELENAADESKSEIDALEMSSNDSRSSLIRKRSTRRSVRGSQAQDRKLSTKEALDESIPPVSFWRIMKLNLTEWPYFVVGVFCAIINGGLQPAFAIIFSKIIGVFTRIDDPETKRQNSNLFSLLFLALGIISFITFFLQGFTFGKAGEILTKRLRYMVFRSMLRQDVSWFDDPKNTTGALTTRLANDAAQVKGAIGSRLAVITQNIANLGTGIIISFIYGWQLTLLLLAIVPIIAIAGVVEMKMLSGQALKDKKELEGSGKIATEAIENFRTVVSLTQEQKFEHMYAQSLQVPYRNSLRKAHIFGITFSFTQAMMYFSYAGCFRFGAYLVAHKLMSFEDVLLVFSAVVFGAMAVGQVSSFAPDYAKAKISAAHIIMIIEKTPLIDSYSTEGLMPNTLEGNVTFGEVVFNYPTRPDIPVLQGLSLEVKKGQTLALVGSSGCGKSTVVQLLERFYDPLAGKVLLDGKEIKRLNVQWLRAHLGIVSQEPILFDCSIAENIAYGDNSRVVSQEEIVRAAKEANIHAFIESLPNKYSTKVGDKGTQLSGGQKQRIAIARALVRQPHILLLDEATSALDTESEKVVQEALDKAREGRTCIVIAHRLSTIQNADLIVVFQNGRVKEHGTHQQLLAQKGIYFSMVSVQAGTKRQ

| Structure (SMILES) | Activity [1] | fold change (FC) [2] | CC50 [3] | fold change (FC) [4] | fold change (FC) [5] | fold change (FC) [6] | fold change (FC) [7] | Ratio [8] | Ki [9] | fold change (FC) [10] | CC50 [11] | viability at 60 µM [12] | Ratio [13] | viability at 60 µM [14] |
| --- | --- | --- | --- | --- | --- | --- | --- | --- | --- | --- | --- | --- | --- | --- |
| C=C1CC[C@H](OC(C)=O)[C@@]2(C)[C@@H](OC(=O)c3ccccc3)[C@@H](OC(=O)/C=C/c3ccccc3)[C@@H]3[C@@H](OS(C)(=O)=O)[C@]12OC3(C)C | 66% | – | – | – | – | – | – | – | – | – | – | – | – | – |
| CC(=O)O[C@H]1CC[C@](C)(O)[C@]23OC(C)(C)[C@H]([C@H](OC(=O)/C=C/c4ccccc4)[C@H](OC(=O)c4ccccc4)[C@]12C)[C@H]3OC(=O)N(C)C | – | 11.8 | 24 µM | 90.2 | 37.7 | 11.2 | 16.3 | 3 | 1.21 µM | 13.9 | 56.3 µM | – | – | – |
| CC(=O)O[C@H]1CC[C@](C)(O)[C@]23OC(C)(C)[C@H]([C@H](OC(=O)/C=C/c4ccccc4)[C@H](OC(=O)c4ccccc4)[C@]12C)[C@H]3O | 83% | 5.6 | 25.5 µM | 86.6 | 30.3 | 23.7 | 15.1 | – | 0.28 µM | 9.1 | 26.1 µM | – | – | – |
| C=C1CC[C@H](OC(C)=O)[C@@]2(C)[C@@H](OC(=O)c3ccccc3)[C@@H](OC(=O)/C=C/c3ccccc3)[C@@H]3[C@@H](O)[C@]12OC3(C)C | 66% | – | – | – | – | – | – | – | – | – | – | – | – | – |
| CC(=O)O[C@H]1CC[C@](C)(O)[C@]23OC(C)(C)[C@H]([C@H](OC(=O)/C=C/c4ccccc4)[C@H](OC(=O)c4ccccc4)[C@]12C)[C@H]3OC(=O)c1ccccc1 | – | 6.2 | 30.6 µM | 126.2 | 33.6 | 13.9 | 17.5 | – | 0.5 µM | 10.1 | > 60 µM | 64.1% | – | – |
| CC(=O)O[C@H]1CC[C@](C)(O)[C@]23OC(C)(C)[C@H]([C@H](OC(=O)/C=C/c4ccccc4)[C@H](OC(=O)c4ccccc4)[C@]12C)[C@H]3OC(=O)CCl | 83% | – | 5.3 µM | – | – | – | – | – | 1.52 µM | – | 7.4 µM | – | – | – |
| CC(=O)O[C@H]1CC[C@](C)(O)[C@]23OC(C)(C)[C@H]([C@H](OC(=O)/C=C/c4ccccc4)[C@H](OC(=O)c4ccccc4)[C@]12C)[C@H]3OC(C)=O | 83% | – | 18.3 µM | – | – | – | – | – | 0.29 µM | – | 26.3 µM | – | – | – |
| CC(=O)O[C@H]1CC[C@]2(C)O[C@@H]3[C@H]4[C@H](OC(=O)/C=C/c5ccccc5)[C@H](OC(=O)c5ccccc5)[C@@]1(C)[C@]32OC4(C)C | – | 5.9 | 27.9 µM | 125.2 | 75.8 | 15.2 | 15.6 | – | 0.5 µM | 8.7 | 29.4 µM | – | 2 | – |
| CCC(=O)O[C@@H]1[C@H]2[C@H](OC(=O)/C=C/c3ccccc3)[C@H](OC(=O)c3ccccc3)[C@]3(C)[C@@H](OC(C)=O)CC[C@](C)(O)[C@@]13OC2(C)C | – | 10.8 | 24.9 µM | 110.9 | 69 | 19.1 | 12.4 | 3 | 0.54 µM | 11.5 | > 60 µM | 68.6% | 2 | – |
| CC(=O)O[C@H]1CC[C@](C)(O)[C@]23OC(C)(C)[C@H]([C@H](OC(=O)/C=C/c4ccccc4)[C@H](OC(=O)c4ccccc4)[C@]12C)[C@H]3OS(C)(=O)=O | 83% | 7 | 31.7 µM | 149.2 | 86.6 | 18.5 | 16.3 | – | 0.6 µM | 11.1 | > 60 µM | 69.1% | 2 | – |
| C=C1CC[C@H](OC(C)=O)[C@@]2(C)[C@@H](OC(=O)c3ccccc3)[C@@H](OC(=O)/C=C/c3ccccc3)[C@@H]3[C@@H](OC(=O)CCl)[C@]12OC3(C)C | 66% | – | – | – | – | – | – | – | – | – | – | – | – | – |
| CC(=O)O[C@H]1CC[C@](C)(OC(=O)CNCC(C)C)[C@]23OC(C)(C)[C@H]([C@H](OC(=O)/C=C/c4ccccc4)[C@H](OC(=O)c4ccccc4)[C@]12C)[C@H]3OC(C)=O | – | 10 | 34.6 µM | 82.9 | 49.1 | 20.6 | 22.2 | 3 | 0.63 µM | 15.1 | 37.3 µM | – | – | – |
| CC(=O)O[C@H]1CC[C@](C)(OC(C)=O)[C@]23OC(C)(C)[C@H]([C@H](OC(=O)/C=C/c4ccccc4)[C@H](OC(=O)c4ccccc4)[C@]12C)[C@H]3OC(C)=O | 85% | 6.9 | 51.6 µM | 91.7 | 58.2 | 21.2 | 15.2 | – | 0.52 µM | 10.3 | > 60 µM | 68.1% | 2 | – |
| CC(=O)O[C@H]1CC[C@](C)(O)[C@]23OC(C)(C)[C@H]([C@H](OC(=O)/C=C/c4ccccc4)[C@H](OC(=O)c4ccccc4)[C@]12C)[C@H]3OC(=O)c1cccnc1 | – | 11.8 | 32.6 µM | 113.5 | 56 | 17.4 | 16.1 | 3 | 0.13 µM | 14.7 | > 60 µM | 67.7% | 2 | – |
| COc1ccc(CCN(C)CCCC(C#N)(c2ccc(OC)c(OC)c2)C(C)C)cc1OC (stereo unspecified) | – | – | > 60 µM | 129.9 | 27.8 | 8.7 | 10.8 | – | – | 6.2 | – | – | – | 76.9% |
